For three compounds, Km and IC50 results are on record in publication PMC1316110 (Nucleic Acids Research, 2005).

The target of assay [1] is T1, MtuLigA (Mycobacterium tuberculosis, UniProt P9WNV1). Nature of the assay: Mode of inhibition, Michaelis-Menten / Lineweaver-Burk kinetics. It is filed as biochemical, M.tuberculosis. The following applies: read-out: Km for NAD^+; absence of the inhibitor, 10% Me2SO. The procedure, abridged: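 Full-length recombinant MtuLigA (2 ng), 50 mM Tris–HCl pH 8.0, 5 mM DTT, 10 mM MgCl2, 10% Me2SO, 5′-32P-labelled nicked 40 bp duplex at 0.85 µM (saturating), NAD+ 0–50 µM, compound 0–250 or 0–450 µM; 1 h, 25°C. Ligation rate from gel scanning; Michaelis–Menten fit. Ki from apparent Km versus compound concentration. Mode from Lineweaver–Burk linear regression.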

The target of assay [2] is T2, T4 DNA ligase (Enterobacteria phage T4, UniProt P00970).
T2 sequence (P00970 1-487): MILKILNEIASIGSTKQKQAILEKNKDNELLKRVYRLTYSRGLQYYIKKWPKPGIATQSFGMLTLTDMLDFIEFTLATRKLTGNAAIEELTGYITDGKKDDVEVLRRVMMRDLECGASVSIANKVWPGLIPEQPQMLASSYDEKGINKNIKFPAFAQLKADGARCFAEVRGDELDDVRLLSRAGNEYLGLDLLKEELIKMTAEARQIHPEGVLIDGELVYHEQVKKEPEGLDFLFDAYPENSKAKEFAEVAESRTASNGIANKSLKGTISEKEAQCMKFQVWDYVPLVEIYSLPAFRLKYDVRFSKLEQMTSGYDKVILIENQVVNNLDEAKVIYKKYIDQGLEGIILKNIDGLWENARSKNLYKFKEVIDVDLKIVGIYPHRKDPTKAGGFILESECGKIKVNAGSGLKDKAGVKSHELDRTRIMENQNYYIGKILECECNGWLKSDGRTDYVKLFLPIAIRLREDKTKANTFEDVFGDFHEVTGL
The assay can be described thus: In vitro ligase inhibition assay, 32P-labeled nicked 40 bp DNA substrate. It is filed as biochemical, bacteriophage T4. To be noted: read-out: IC50 T4Lig; 66 µM ATP, 10% Me2SO.

The target of assay [3] is T1, MtuLigA. The assay is classed as biochemical, M.tuberculosis. The following applies: read-out: IC50 MtuLigA; 50 µM NAD+, 10% Me2SO, 1 h at 25°C.

Take `NC(=O)c1ccc[n+]([C@@H]2O[C@H](COP(=O)([O-])OP(=O)(O)OC[C@H]3O[C@@H](n4cnc5c(N)ncnc54)[C@H](O)[C@@H]3O)[C@@H](O)[C@H]2O)c1` [NAD]: the Km in assay [1] turned out to be 1.56 µM. Turning to Chloroquine [Compound 6], the IC50 worked out at 3 ± 0.2 µM in assay [2] and 5 ± 0.3 µM in assay [3]. Doxorubicin [Compound 7]: the IC50 in assay [2] is 1600 ± 15 µM.
